# Experimental data from ChEMBL document CHEMBL1137155, “Identification of [(naphthalene-1-carbonyl)-amino]-acetic acid derivatives as nonnucleoside inhibitors of HCV NS5B RNA dependent RNA polymerase” (Bioorg Med Chem Lett, 2004).
# Target: DNA polymerase beta (Homo sapiens, UniProt P06746)
# Assay: Inhibitory concentration against human beta polymerase
row,IC50,Structure (SMILES)
1,> 100 µM,COC(=O)N(CC(=O)O)C(=O)c1c(Cl)ccc2c(C(F)(F)F)c(OC)ccc12

# Target: RNA-directed RNA polymerase (Hepacivirus hominis, UniProt O39930)
# Assay: Inhibitory concentration against HCV NS5B RNA dependent RNA polymerase
# Outline: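 Enzyme: recombinant C-terminally truncated NS5B from genotype 1b, BK strain. Inhibitor was pre-incubated with the enzyme for 15 min. An RNA template, NTPs and [α-32P]GTP were then added, and the reaction ran for 2 h at room temperature. Product RNA was collected by filtration, and incorporated radioactivity was measured by scintillation counting.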
# Chain of RNA-directed RNA polymerase (O39930 whole entry): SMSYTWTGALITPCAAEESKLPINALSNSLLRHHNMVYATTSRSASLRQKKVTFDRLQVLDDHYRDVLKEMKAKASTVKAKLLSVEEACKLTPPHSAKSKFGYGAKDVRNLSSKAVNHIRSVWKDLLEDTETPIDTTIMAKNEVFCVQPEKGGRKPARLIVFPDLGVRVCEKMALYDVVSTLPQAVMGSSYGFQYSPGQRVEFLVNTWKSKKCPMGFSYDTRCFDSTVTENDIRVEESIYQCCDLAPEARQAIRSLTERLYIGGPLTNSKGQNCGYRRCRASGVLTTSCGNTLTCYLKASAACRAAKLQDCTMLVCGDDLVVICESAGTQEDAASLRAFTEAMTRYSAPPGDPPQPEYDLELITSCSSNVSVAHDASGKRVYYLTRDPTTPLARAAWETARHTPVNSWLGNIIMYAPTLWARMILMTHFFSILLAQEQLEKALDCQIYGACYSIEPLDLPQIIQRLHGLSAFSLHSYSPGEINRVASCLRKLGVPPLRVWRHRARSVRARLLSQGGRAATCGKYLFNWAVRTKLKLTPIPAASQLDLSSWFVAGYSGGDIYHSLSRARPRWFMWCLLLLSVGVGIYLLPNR
row,Structure (SMILES),IC50
1,C#CCOC(=O)N(CC(=O)O)C(=O)c1c(Br)ccc2c(C(F)(F)F)c(OC)ccc12,2.9 µM
2,COC(=O)N(CC(=O)O)C(=O)c1c(Cl)ccc2c(C(F)(F)F)c(OC)ccc12,5 µM
3,CCOC(=O)N(CC(=O)O)C(=O)c1c(Br)ccc2c(C(F)(F)F)c(OC)ccc12,3.1 µM
4,COc1ccc2ccccc2c1C(=O)NC(CC(=O)O)C(=O)O (stereo unspecified),> 10 µM
5,COc1ccc2c(C(=O)N(CC(=O)O)C(=O)OCC(C)C)c(Br)ccc2c1C(F)(F)F,7.7 µM
6,COC(=O)N(CC(=O)O)C(=O)c1c(-c2ccc(Cl)cc2)ccc2c(C(F)(F)F)c(OC)ccc12,> 20 µM
7,COC(=O)N(CC(=O)O)C(=O)c1c(F)ccc2c(C(F)(F)F)c(OC)ccc12,15.2 µM
8,COc1ccc2c(C(=O)NC(CC(=O)O)C(=O)O)c(F)ccc2c1C(F)(F)F (stereo unspecified),2.1 µM
9,COc1ccc2c(C(=O)N(CC(=O)O)C(=O)OCC(C)(C)C)c(Br)ccc2c1C(F)(F)F,6.4 µM
10,COC(=O)N(CCC(=O)O)C(=O)c1c(Br)ccc2c(C(F)(F)F)c(OC)ccc12,> 10 µM
11,COC(=O)N(CC(=O)O)C(=O)c1c(OC)ccc2c(C(F)(F)F)c(OC)ccc12,11.3 µM
12,CCCOC(=O)N(CC(=O)O)C(=O)c1c(Br)ccc2c(C(F)(F)F)c(OC)ccc12,4.9 µM
13,COc1ccc2c(C(=O)N(C)CC(=O)O)c(Cl)ccc2c1C(F)(F)F,5.1 µM
14,COC(=O)N(CC(=O)O)C(=O)c1cccc2c(C(F)(F)F)c(OC)ccc12,> 26 µM
15,COc1ccc2c(C(=O)N(C)CC(=O)O)c(Br)ccc2c1C(F)(F)F,2 µM
16,C=CCOC(=O)N(CC(=O)O)C(=O)c1c(Br)ccc2c(C(F)(F)F)c(OC)ccc12,3.3 µM

# Stronger by IC50, values ahead:
row,IC50,Structure (SMILES)
1,1.4 µM,COC(=O)N(CC(=O)O)C(=O)c1c(Br)ccc2c(C(F)(F)F)c(OC)ccc12
2,0.91 µM,COc1ccc2c(C(=O)NC(CC(=O)O)C(=O)O)c(Br)ccc2c1C(F)(F)F (stereo unspecified)
3,0.9 µM,COc1ccc2c(C(=O)N(CC(=O)O)CC(=O)O)cccc2c1C(F)(F)F
4,0.59 µM,COc1ccc2c(C(=O)NC(CCC(=O)O)C(=O)O)cccc2c1Br (stereo unspecified)
5,0.12 µM,COc1ccc2c(C(=O)NC(CCC(=O)O)C(=O)O)c(Br)ccc2c1C(F)(F)F (stereo unspecified)
6,1.2 µM,COc1ccc2c(C(=O)NC(CC(=O)O)C(=O)O)cccc2c1Br (stereo unspecified)
7,0.49 µM,COc1ccc2c(C(=O)NC(CCC(=O)O)C(=O)O)cccc2c1C(F)(F)F (stereo unspecified)
8,1.4 µM,COc1ccc2c(C(=O)NC(CCC(=O)O)C(=O)O)c(F)ccc2c1C(F)(F)F (stereo unspecified)
9,1.3 µM,COc1ccc2c(C(=O)NC(CC(=O)O)C(=O)O)cccc2c1C(F)(F)F (stereo unspecified)
